Experimental data taken from ChEMBL document CHEMBL1629590, “Variety of antiprion compounds discovered through an in silico screen based on cellular-form prion protein structure: Correlation between antiprion activity and binding affinity” (Antimicrob Agents Chemother, 2009).

Tests used:
[1] = molecular target: Major prion protein (Mus musculus) (UniProt P04925); assay: Antiprion activity against mouse recombinant PrP expressed in Fukuoka-1 stain infected mouse GT1-7 cells assessed as remaining PrP-res level at 10 uM after 72 hrs by Western blotting relative to control; format: cell-based
Major prion protein (Mus musculus), sequence (P04925 whole entry): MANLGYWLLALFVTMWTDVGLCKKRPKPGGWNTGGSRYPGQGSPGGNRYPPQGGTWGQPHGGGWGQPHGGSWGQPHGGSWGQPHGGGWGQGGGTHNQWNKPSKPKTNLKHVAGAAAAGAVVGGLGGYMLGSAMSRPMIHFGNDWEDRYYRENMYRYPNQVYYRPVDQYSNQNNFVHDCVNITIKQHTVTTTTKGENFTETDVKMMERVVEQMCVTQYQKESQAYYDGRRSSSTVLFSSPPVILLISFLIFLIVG
Outline: (§1)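 GT+FK cells (GT1-7 neuronal line persistently infected with Fukuoka-1 agent) in DMEM/10% FBS, 37°C, 5% CO2; 1.5 × 10⁵ cells/well, dosed 15 h after plating with compound from fresh 10 mM DMSO stock (vehicle 0.1%) for 72 h. Lysates in Triton X-100/deoxycholate buffer adjusted to 2 mg/ml protein; PrP^Sc by Western blot with M-20 antibody, densitometry versus solvent control; effective if <70% of control; ≥2 independent experiments.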

Major prion protein = Major prion protein (Mus musculus, UniProt P04925); assay: Binding affinity to mouse recombinant PrP (121-231) after 10 mins by surface plasmon resonance assay
Major prion protein, sequence (P04925 whole entry): as above
Outline: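 Recombinant mouse PrP(121-231) immobilized on CM5 chip; compounds at various concentrations injected in HEPES-buffered saline (pH 7.4) with 0.1% P20 and 5% DMSO, 1 min at 30 μl/min, then buffer alone for 10 min. Blank-chip corrected; Kd fitted from concentration dependence of sensorgram response.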

[2] = molecular target: Major prion protein (Mus musculus) (UniProt P04925); assay: Antiprion activity against mouse recombinant PrP expressed in Fukuoka-1 stain infected mouse GT1-7 cells at 10 uM after 72 hrs by Western blotting; format: cell-based; outline: as §1
[3] = Solubility of the compound; format: physicochemical

SMILES	Activity [1]	other results
CC1Cc2ccccc2N1C(=O)COc1ncnc2sccc12 (stereo not drawn)	67.4%	–
CCC(C)C(NC(=O)c1ccccc1)C(=O)N1CCc2ccccc21 (stereo not drawn)	36.8%	Kd (Major prion protein; read-out: Kd): 51.2 µM; Activity [2]: < 70%
Cc1ccc(NC(=O)CN2C(=O)NC3(CCc4ccccc43)C2=O)cc1 (stereo not drawn)	150%	–
Cc1cccc2cc3c(N)c(C(=O)NC4CCCC4)sc3nc12	41.9%	Kd (Major prion protein; read-out: Kd): 86.1 µM; Activity [2]: < 70%
O=C(COC(=O)c1c2c(nc3ccccc13)CCC2)NC1CCCC1	62.9%	–
O=C1c2cccc3cccc(c23)N1CC(=O)N1CC2CCC1C2 (stereo not drawn)	65%	–
Cc1cccc(NC(=O)N2CCCC2C(=O)NC2CCCC2)c1 (stereo not drawn)	63.2%	–
O=C(CSc1nc2ccccc2[nH]1)NC1CCCc2ccccc21 (stereo not drawn)	64.9%	–
CC1CCCCC1NC(=O)COc1ncnc2sc3c(c12)CCC3 (stereo not drawn)	68.8%	–
O=C(Cc1c[nH]c2ccccc12)NC1CCc2ccccc2C1 (stereo not drawn)	55.3%	Kd (Major prion protein; read-out: Kd): 48.6 µM
CN1/C(=C/C(=O)Nc2cccs2)c2ccccc2CC1(C)C	57.4%	–
O=C(COc1ncnc2ccccc12)NC1CCCc2ccccc21 (stereo not drawn)	53%	–
O=C(NCc1ccccn1)C1CC2c3ccccc3C1c1ccccc12 (stereo not drawn)	54.7%	solubility [3]: Insoluble
C=CCNC(=O)NC(=O)CSc1nc2ccccc2n1CC(C)C	–	Kd (Major prion protein): Not Active
CC1CCCCN1CC(=O)Nc1sc2c(c1C#N)CCCCC2 (stereo not drawn)	58.8%	Kd (Major prion protein; read-out: Kd): 21.9 µM
O=C(CN1C(=O)COc2ccccc21)N1CCCc2ccccc21	57.5%	–
Cc1cccc2cc(C#N)c(N3CCCN(C(=O)C4CCC4)CC3)nc12	50.6%	–
CCCCNc1nc2ccccc2n1CC(=O)N1CCc2ccccc21	37.3%	Kd (Major prion protein; read-out: Kd): 20 µM; Activity [2]: < 70%
O=C(CSc1ncnc2sc3c(c12)CCC3)NCC1CCCO1 (stereo not drawn)	–	Kd (Major prion protein): Not Active
Cc1ccc2c(c1)c1c(n2CC(O)CN2CCCCC2)C(=O)CCC1 (stereo not drawn)	51.3%	–
Cc1cc2cc3c(cc2nc1SCCN1CCCCC1)OCCO3	47.4%	Kd (Major prion protein; read-out: Kd): 50.8 µM; Activity [2]: < 70%
CC(=O)N(Cc1ccccc1)Cc1cc2cccc(C)c2n2nnnc12	–	Kd (Major prion protein): Not Active
O=C(CCc1nc2ccccc2c(=O)[nH]1)NC1CCCc2ccccc21 (stereo not drawn)	65%	–
N#Cc1c(NC(=O)c2cc3c(s2)CCCC3)sc2c1CCCC2	66.9%	–
CCCc1nc2ccccc2n1CC(=O)N1CCCc2ccccc21	67.2%	–
O=C(CN1C(=O)NC2(CCCc3ccccc32)C1=O)N1CCCCC1 (stereo not drawn)	67.1%	–
O=C(Cc1coc2cc3c(cc12)CCC3)N1CCc2ccccc21	63.7%	–
